Assay outcomes (PubChem BioAssay)
Hits are enriched below; roughly 7.4% of the tested compounds scored in any of these assays.
M1 agonist = M1 muscarinic receptor agonists, primary screen, CHO-M1 cells, Fluo-4 calcium, agonist mode | AID 626, 2007 | B-score at 10 µM | 64,000 tested, 3% active | Fluo-4 calcium fluorescence; hits give high values | Muscarinic acetylcholine receptor M1;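 active = fluorescence rise, raw or as B-score row- and column-corrected plate score, outside the 99.7% band of its plate's samples, either direction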
S1P3 ag = human S1P3 receptor agonists, primary screen, cell-based, primary and confirmation, NFAT-BLA reporter. 60,000 tested, 0.1% active. Sphingosine 1-phosphate receptor 3 (Homo sapiens), Q99500. activation, % at 4.5 µM. AID 373, 2006. S1P3 NFAT-BLA reporter cells, agonism, FRET ratio; relative to 1 µM S1P, basal subtracted;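 active = activation above the screen-wide mean plus 3 SD, cut at about 4.5% in these data, passing the limit was not always enough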
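Material: Human S1P3 NFAT-BLA reporter CHO cells | Incubation: Overnight plating, 4 h compound 37 °C, 2 h substrate RT | Signal: FRET β-lactamase substrate fluorescence, excitation 405 nm, 460/535 nm emission ratio, background-subtracted | Compound: 4.5 µM final, single dose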
JNK3 inh = JNK3 kinase activity inhibitors, primary screen, biochemical, human, purified enzyme; Mitogen-activated protein kinase 10 (Homo sapiens), P53779; HTS; inhibition, % at 8 µM; 60,000 tested, 0.61% active; AID 746, 2007; in the data active = inhibition above about 17%
Target sequence (P53779 whole entry, looked up): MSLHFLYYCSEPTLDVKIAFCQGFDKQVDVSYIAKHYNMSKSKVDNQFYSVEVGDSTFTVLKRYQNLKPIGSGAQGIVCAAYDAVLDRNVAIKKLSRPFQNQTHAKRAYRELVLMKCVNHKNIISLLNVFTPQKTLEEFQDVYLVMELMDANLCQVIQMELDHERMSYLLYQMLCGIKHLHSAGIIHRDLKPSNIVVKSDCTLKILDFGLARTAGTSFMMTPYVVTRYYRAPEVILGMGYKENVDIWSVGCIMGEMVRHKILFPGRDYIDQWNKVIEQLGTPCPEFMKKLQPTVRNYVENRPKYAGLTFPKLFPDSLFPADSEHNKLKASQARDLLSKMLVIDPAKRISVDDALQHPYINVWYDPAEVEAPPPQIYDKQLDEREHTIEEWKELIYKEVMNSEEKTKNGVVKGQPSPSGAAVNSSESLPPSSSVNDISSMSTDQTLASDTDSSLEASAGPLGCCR
Jurkat viability = cytotoxicity toward Jurkat T cells, primary screen, cytotoxicity control, cell-based, Jurkat E6.1, 60K MLSMR library. Jurkat E6.1 viability, ATP luminescence, 48 h. inhibition, % at 4 µM. 56,000 tested, 1.2% active. AID 463, 2006;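 active = inhibition above the mean inhibition of all tested compounds plus 3 SD, cut at about 28% in these data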
S1P1 ag pot = S1P1 agonists and agonism potentiators, primary screen, cell-based, primary and confirmation screens, CRE-bla reporter | 56,000 tested, 0.57% active | Sphingosine 1-phosphate receptor 1 (Homo sapiens), P21453 | activation, % at 9.5 µM | S1P1 CRE-bla cells, forskolin, beta-lactamase FRET, potentiator mode; S1P1 agonist co-added at EC20, 2 nM; 100% = saturating reference agonist, 0% = basal;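 active = activation above a cutoff set at the mean activation of all tested compounds plus 3 SD, cut at about 54% in these data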;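 note: forskolin at 4 µM as EC80 and the EC20 agonist is SEW2871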
M1 antagonist = antagonists of rat M1 muscarinic receptor; Muscarinic acetylcholine receptor M1 (Rattus norvegicus), P08482; CHO-M1 cells, Fluo-4 calcium, ACh EC80 antagonist mode; hits give low values; B-score at 10 µM; 64,000 tested, 3.4% active; AID 628, 2007;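 active = calcium fluorescence response, raw or row-and-column corrected B-score, differing from the plate sample mean either way at a set confidence level, mostly lower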
M1 agonist conf = rat M1 muscarinic receptor agonists, confirmation, CHO-M1 cells, Fluo-4 calcium, duplicate retest. shares compounds with M1 agonist. Fluo-4 calcium fluorescence, agonist mode; actives lie on both sides. fluorescence change (max-min) at 10 µM. 1,700 tested, 19% active;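 active = fluorescence change differs from the solvent-only DMSO control mean at a set confidence level in both duplicate runs; inconclusive = differs from solvent-only control mean in just one of two runs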;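 note: an EC20 dose of acetylcholine follows compound addition during the same imaging run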
M4 ag counter = agonist activity at rat M4 receptor, confirmation, counter-screen for M1 allosteric modulator project, cell-based, agonist mode | fluorescence change (max-min) at 10 µM | CHO M4/Gqi5 cells, Fluo-4 calcium fluorescence; actives lie on both sides | shares compounds with M1 agonist | 1,700 tested, 9% active;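 active = fluorescence change differing from the plate's solvent-only control wells at 99.7% confidence in both duplicates, whether higher or lower; inconclusive = differs from solvent controls in only one of two duplicates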
Each line names hits and unclear results; the compound was inactive in the other large screens (follow-up assays come after a bar, where shown).

CCOC(=O)C1=C(c2ccccc2)Nc2ncnn2C1c1cccc(OC)c1OC (stereo not drawn)	none (no result: S1P1 ag pot)
CCn1c(SCc2ccc(OC)cc2)nnc1-c1ccncc1	none
Nc1c(S(=O)(=O)c2ccccc2)c2nc3ccccc3nc2n1Cc1ccco1	M1 agonist 2.9 (no result: S1P3 ag, JNK3 inh, Jurkat viability, S1P1 ag pot) | M1 agonist conf inactive | M4 ag counter inactive
O=C(CCCCCn1c(=S)[nH]c2cc3c(cc2c1=O)OCO3)N1CCN(C2CCCCC2)CC1	M1 agonist 2.1, M1 antagonist -5.1 (no result: S1P3 ag, JNK3 inh, Jurkat viability, S1P1 ag pot) | M1 agonist conf inactive | M4 ag counter inconclusive
CC(C)[C@H](NC(=O)Nc1ccc(Oc2ccccc2)cc1)C(=O)O	none
CC(=O)c1c(C)[nH]c(C(=O)CSc2nnc(-c3ccco3)n2Cc2ccccc2)c1C	M1 agonist 2.6 | M1 agonist conf inactive | M4 ag counter inactive
COc1ccc(OC)c(NC(=O)C2CCCN(S(=O)(=O)c3cccc4cccnc34)C2)c1 (stereo not drawn)	M1 agonist 5 | M1 agonist conf -33 | M4 ag counter inactive
COc1ccccc1NC(=O)c1ccc(NC(=O)CSc2nnnn2C)cc1	none
Cc1c(C(=O)NCCC2=CCCCC2)oc2ccc(S(=O)(=O)N3CCC4(CC3)OCCO4)cc12	M1 agonist 9 (no result: S1P3 ag, JNK3 inh, Jurkat viability, S1P1 ag pot) | M1 agonist conf inactive | M4 ag counter inconclusive
Cc1ccc2[nH]c3c(NCc4ccco4)ncnc3c2c1	M1 agonist 8.5, Jurkat viability 37, S1P1 ag pot 65 | M1 agonist conf inactive | M4 ag counter inactive
COc1cccc(C(=O)OCn2nnc3ccccc3c2=O)c1	M1 agonist 2.2 (no result: S1P3 ag, JNK3 inh, Jurkat viability, S1P1 ag pot) | M1 agonist conf inactive | M4 ag counter inactive
O=C(CCNc1ccc(F)cc1)c1ccco1	none
Cc1cccc(C(CC(=O)N2CCCC2)c2ccccc2)c1O (stereo not drawn)	M1 agonist 4.1 | M1 agonist conf inactive | M4 ag counter inactive
COCCCNC(=O)Nc1ccc(Br)cc1Cl	none
COc1cc2c(cc1OC)C(C(=O)N1CCCC1)C(c1ccccc1F)N(C)C2=O (stereo not drawn)	none (no result: S1P3 ag, JNK3 inh, Jurkat viability, S1P1 ag pot)
COc1ccc(NC(=O)C2CCCN2S(=O)(=O)c2cccc3cccnc23)c(OC)c1 (stereo not drawn)	none
Cc1oc(-c2ccc(Cl)cc2)nc1CN1CCC(C(=O)N2CCN(Cc3ccccc3)CC2)CC1	none
CCCc1cc(N2CCCC(C(=O)NCC)C2)n2ncnc2n1 (stereo not drawn)	none
C=CCNS(=O)(=O)c1cccc2cc(C(=O)O)c(O)cc12	M1 agonist 3.6 | M1 agonist conf inactive | M4 ag counter inactive
O=C(CN(Cc1ccccc1)C(=O)c1ccco1)NCc1ccc(F)cc1	none
O=C(NCc1ccco1)c1cnn2c(C(F)(F)F)cc(-c3ccccc3)nc12	none
Cc1c(C(=O)NCC2CCCO2)oc2ccc(S(=O)(=O)N3CCCCC3)cc12 (stereo not drawn)	none
CCOC(=O)C(C)Sc1nnc(CNC(=O)c2ccc(OC)cc2)n1C1CCCCC1 (stereo not drawn)	M1 agonist 3.3 | M1 agonist conf inconclusive | M4 ag counter inconclusive
CCOC(=O)C1CCN(c2nc3ccccc3nc2C(C#N)C(=O)OCCOC)CC1 (stereo not drawn)	M1 agonist 6.2 (no result: Jurkat viability) | M1 agonist conf inactive | M4 ag counter inactive
O=C(NC1CCCC1)c1cnn2c(C(F)(F)F)cc(-c3ccc4c(c3)OCO4)nc12	M1 agonist 14 | M1 agonist conf inactive | M4 ag counter inactive
CCCN1CC=C2C(C#N)=C(N)C(C#N)(C#N)C(c3cccc(OC)c3OC)C2C1 (stereo not drawn)	M1 agonist 89 | M1 agonist conf 666 | M4 ag counter 628
CC1CCCN(S(=O)(=O)c2ccc(C(=O)Nc3nnc(-c4ccccc4Cl)o3)cc2)C1 (stereo not drawn)	none
CCOc1ccc2nc(SCC(=O)Nc3ncccn3)[nH]c2c1	none (no result: Jurkat viability)
CN1CCN(CCNC(=O)c2cc3c(=O)n(C)c4ccccc4c3n2C)CC1	none
CCCNC(=O)C1CCN(S(=O)(=O)c2ccc(Br)cc2)CC1	none
O=C(Nc1cccc(-c2cnc3ccccc3n2)c1)c1ccco1	M1 agonist 4.3 | M1 agonist conf inconclusive | M4 ag counter inactive
CC(=O)N1CCN(c2ccc(NC(=O)c3ccc(C(C)(C)C)cc3)cc2)CC1	M1 agonist 2.5 (no result: S1P3 ag, JNK3 inh, Jurkat viability, S1P1 ag pot) | M1 agonist conf inactive | M4 ag counter inactive
COc1cccc(C2C=C(c3ccc(OC)cc3OC)Nc3nnnn32)c1 (stereo not drawn)	M1 agonist 3.3, Jurkat viability 41 | M1 agonist conf inactive | M4 ag counter inactive
COc1cccc(C(=O)OC(C)CN2CCCC2)c1 (stereo not drawn)	none
Cc1c(C(=O)NCCc2ccccc2)oc2ccc(S(=O)(=O)N3CCOCC3)cc12	M1 agonist 2.29 (no result: S1P3 ag, JNK3 inh, Jurkat viability, S1P1 ag pot) | M1 agonist conf -31 | M4 ag counter inconclusive
COc1ccc(OC)c(C2C3CN(C(C)C)CC=C3C(C#N)=C(N)C2(C#N)C#N)c1 (stereo not drawn)	M1 agonist 40 | M1 agonist conf 217 | M4 ag counter 212
CCC(=O)N1CCN(c2ccc(Cl)cc2NC(=O)Cc2ccccc2)CC1	none
Cc1cccc(-c2nc(CSCC(=O)N3CCN(Cc4ccc5c(c4)OCO5)CC3)c(C)o2)c1	M1 agonist 5.7, S1P1 ag pot 58, M1 antagonist -4 | M1 agonist conf inactive | M4 ag counter inconclusive
CC(=O)Nc1ccc(NC2=CC(=O)CC(C)(C)C2)cc1	M1 agonist 11 | M1 agonist conf inconclusive | M4 ag counter inactive
Nc1nnnn1CC(=O)OCc1cccc(Br)c1	none (no result: Jurkat viability)
CCc1c(C)nc2ncnn2c1N1CCCC(C(=O)NCc2ccco2)C1 (stereo not drawn)	M1 agonist 2.8, M1 antagonist -4.5 (no result: S1P3 ag, JNK3 inh, Jurkat viability, S1P1 ag pot) | M1 agonist conf inconclusive | M4 ag counter inactive
